Key:
IGROV-1 = assay: Induction of apoptosis in human IGROV1 cells assessed as total apoptotic death at 15 uM using annexin V/7-AAD by FACS analysis (reference value: 13 %); assay type: functional
In short: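 Cells plated 24 h before treatment, then exposed 24 h to 0.5, 5, 15 or 50 μM compound (final DMSO 0.5%); vehicle controls included. Cells scraped and stained with annexin V-FITC and 7-AAD for 15 min on ice in the dark. Flow cytometry with 488 nm excitation, 10,000 gated cells. Early apoptosis was annexin V+/7-AAD−, late was annexin V+/7-AAD+.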

BXPC-3 = assay: Cell cycle arrest in human BxPC3 cells assessed as accumulation at G1 phase at 15 uM after 24 hrs using propidium iodide staining by FACS analysis (reference value: 41 %); assay type: functional
In short: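 Cells were plated 24 h before treatment and exposed for 24 h at final 0.5, 5, 15 and 50 μM in 0.5% DMSO, against vehicle-treated controls. Cells were then trypsinised and fixed in cold ethanol for 3 h at 4 °C. They were stained in a mix of RNase (200 μg/mL) and PI (1 mg/mL) for 45 min at room temperature in the dark. Flow cytometry used 488 nm excitation and 10 000 gated cells. Phase percentages were assigned from DNA content.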

SMILES: CN1CCN(CCCc2ccc(C(c3ccccc3)C34CC5CC(CC(C5)C3)C4)cc2)CC1 (configuration not stated)
- Activity (IGROV-1): 57%
- Activity (BXPC-3): 32%

Source: ChEMBL document CHEMBL2202989, “New adamantane phenylalkylamines with σ-receptor binding affinity and anticancer activity, associated with putative antagonism of neuropathic pain” (J Med Chem, 2012)
